Assay outcomes deposited in PubChem by several laboratories.
STAT3 act: STAT3 signaling activation. activation (% of control), % at 5.6 µM. U3A cells, IL-6 STAT3-luciferase reporter, luminescence; 100% = signal with IL-6 EC80 alone. actives 0.91% (n = 190,000);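 active = activation above the screen-wide mean of compound activation plus 3 SD, cut at about 130% in these data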;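 note: 0% = background luminescence of wells with medium and substrate only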
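system = STAT3-luciferase reporter U3A cells | reagent = IL-6 stimulus at 33 ng/mL final | timing = 1 h compound pre-exposure, 6 h IL-6 stimulation, 37 °C | measured by = luminescence | evaluation = % activation versus median of IL-6-stimulated wells | control set = IL-6-only wells as 100% reference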
PPC-1+TRAIL kill: compounds killing PPC-1 cancer cells with TRAIL present (potentiator screen, no TRAIL-free arm); PPC-1 cells + TRAIL, ATPLite viability luminescence; cell killing (% activity), % at 4 µM or 5 µM; actives 0.41% (n = 220,000); AID 1443;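 active = cell killing above 50% in the first pass at 4 µM, then a duplicate retest at 5 µM averaging 50% or more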;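 note: plate controls were cells with TRAIL plus DMSO for no effect and medium-only wells lacking cells for full effect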
STAT1 blocker: reduces IFN-gamma driven STAT1 reporter signal; NIH 3T3 STAT1-luciferase reporter, luminescence; actives 0.35% (n = 200,000); AID 920; inhibition, % at 5.5 µM;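 active = inhibition above a set limit, the mean inhibition across all tested compounds plus 3 SD, cut at about 34% in these data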;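 note: 0% = IFN-gamma with DMSO and 100% = IFN-gamma with 300 µM nifuroxazide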
STAT3 blocker: STAT3 signaling inhibition. U3A cells, IL-6 STAT3-luciferase reporter, luminescence; host cell line lacks STAT1. inhibition, % at 5.5 µM. actives 0.89% (n = 190,000). AID 862;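 active = inhibition above the mean inhibition across all screened compounds plus 3 SD, cut at about 44% in these data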;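 note: 0% = DMSO only wells and 100% = 100 µM nifuroxazide control wells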
TRAIL sens C8: caspase-8 TRAIL sensitization. actives 1% (n = 360,000). NB7+C8 cells + TRAIL, ATPlite viability luminescence. AID 624354. inhibition (viability loss, TRAIL sensitization), % at 10 µM;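 active = compounds causing at least 50% loss of cell viability in the single-dose screen, relative to plate controls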
Active calls of the source: *; nt = not tested or not shown. An excerpt weighted towards active compounds, which were near 1.8% of everything screened.

SMILES	STAT3 act	PPC-1+TRAIL kill	STAT1 blocker	STAT3 blocker	TRAIL sens C8
N=NC(=O)c1ccccc1Nc1c(O)[nH]c2ccccc12	nt	nt	nt	nt	91.2*
CC(C)(C)c1ccc(C(=O)Nc2ccc(CC(=O)O)cc2)o1	30.8	38.6	53.8*	82.8*	17.8
CCOCCn1c(=NC(=O)CSCC(=O)Nc2cc(C)on2)sc2cc(OC)ccc21	nt	nt	nt	nt	-11.8
FC(F)(F)c1nnc(-c2ccccc2)nc1Sc1ccccc1	118.5	10.0	7.0	-16.4	9.3
COc1cc2ccc(-c3ccc4ccccc4n3)cc2cc1OC	nt	nt	nt	nt	-0.3
CCCCNC(=O)c1c(N)[nH]c(C(=O)c2ccccc2)c1-c1ccccn1	nt	nt	nt	nt	-6.5
CCOC(=O)Cc1csc(NC(=S)NC(=O)c2ccc(C)cc2)n1	81.7	27.2	9.2	17.4	81.9*
CN(C)c1ccc(-c2cc3ccccc3c(=O)o2)cc1	nt	nt	nt	nt	57.4*
O=c1cnnc(N/N=C/c2ccccn2)[nH]1	nt	33.4	nt	nt	-1.1
Cc1ccc(C(C)C)c(OCC(=O)Nc2ccc3c(c2)nc(CCN2CCCCC2)n3C)c1	nt	nt	nt	nt	55.5*
Cc1cc(C2=NNC(=NC3CC3)SC2)c(C)n1-c1ccccc1	11.6	6.2	91.0*	104.6*	79.2*
Cc1nc(NCc2ccco2)c2c3c(sc2n1)CCC3	166.5*	21.6	-54.5	-76.2	11.5
Cc1ccc2nc(NC(=O)c3ccc(-c4nc5ccccc5s4)s3)sc2c1	83.7	10.9	-3.9	18.8	66.9*
CC(=O)CSc1ncnc2nc[nH]c12	100.1	9.3	1.7	6.3	12.2
Cc1ccc(S(=O)(=O)N2CCN(C(=O)COC(=O)CCOc3ccccc3C)CC2)c(C)c1	nt	nt	nt	nt	-4.1
Nc1[nH]c(N=NC(=O)c2ccc(F)cc2)c2ccccc12	85.5	26.6	-8.2	15.6	35.3
CN=c1scc(C)n1/N=C/c1ccc(O)c(O)c1O	80.6	6.5	9.2	23.3	39.3
O=C1Nc2ccccc2/C1=N\N=C\c1ccc(O)c(O)c1	nt	30.0	nt	nt	57.5*
Cc1csc(CN(C)C(=O)C2CCC(=O)N(CCN(C)C)C2)n1 (stereo not given)	nt	nt	nt	nt	-11.6
COc1cc(NCc2ccccc2)c2ncn(C(C)C)c2c1	nt	nt	nt	nt	-1.4
COc1ccc(/C=C2\SC(=S)N(CCCC(=O)N3CCN(C)CC3)C2=O)cc1	nt	nt	nt	nt	-13.4
CCN1CCN(c2ccc(S(=O)(=O)N3CCCCC3)cc2NC(=O)c2ccc(C)o2)CC1	nt	nt	nt	nt	0.9
CC(O)(c1cccc(F)c1)c1nc(-c2ccc3ccccc3c2)cs1 (stereo not given)	nt	nt	nt	nt	-4.7
CCOC(=O)/C(=C\c1cccnc1)C(=O)c1cc(C(C)=O)c(Nc2ccccc2)s1	129.5	12.0	-4.0	-27.7	94.3*
O=[n+]1c2c(n([O-])c3c1CCC3)CCCC2	135.7*	17.8	-0.8	-35.6	0.6
SMILES	STAT3 act	PPC-1+TRAIL kill	STAT1 blocker	STAT3 blocker	TRAIL sens C8
O=C(/C=C/c1ccccc1O)c1ccccc1	nt	nt	nt	nt	2.9
Nc1nnc(-c2ccc(F)cc2)s1	91.8	4.2	-3.6	17.1	13.3
COc1ccc2nc(NC(=O)c3ccccc3O)sc2c1	nt	nt	nt	nt	78.0*
Oc1ccc(-c2nc3ccccc3s2)cc1	nt	32.3	nt	nt	62.0*
Cc1ccc(C(C)C)c(OCC(=O)Nc2ccc(N3CCN(S(C)(=O)=O)CC3)cc2)c1	133.3*	29.5	-1.4	-36.3	-8.6
CS(=O)(=O)Nc1ccc(-c2ccc3nccn3c2)cc1	nt	nt	nt	nt	25.0
COc1ccc(C)cc1Nc1nc(N)c2cc(OC)c(OC)cc2n1	nt	nt	nt	nt	14.6
Cc1cccc(NC2=NC(C)(C)N=C(N)N2)c1	90.4	43.9	-0.7	15.4	71.3*
CCN(CC)c1ccc(C(=C2C=CC(=[N+](CC)CC)C=C2)c2ccc(N(CC)CC)cc2)cc1	nt	nt	nt	nt	88.1*
CC(=O)Nc1c(O)[nH]c2ccccc12	102.5	0.5	-9.7	-0.1	-45.5
COc1ccc(C(=O)Nc2ccccc2C(=O)N/N=C/c2cccc3ccccc23)cc1	31.7	89.6*	38.8*	80.1*	95.1*
COC(=O)/C=C1\OCc2ccccc21	nt	nt	nt	nt	-9.2
COC(=O)c1cccc(NC(=O)c2cccc(-n3cnnn3)c2)c1	nt	nt	nt	nt	-8.7
CCC1=NN(C(=O)c2cccc(Br)c2)C(O)(c2ccc(Br)cc2)C1 (stereo not given)	88.9	-8.7	5.1	13.1	49.4*
COc1ccc(NC(=O)c2sc(SCc3ccccc3)nc2N)cc1	95.0	11.9	-9.3	9.6	-9.8
O=C(COC(=O)c1ccccc1C(=O)c1ccc(Cl)c([N+](=O)[O-])c1)NC1CC1	86.7	9.1	16.1	18.3	92.9*
CC(OC(=O)c1cc(O)c2ccccc2c1O)C(=O)Nc1ccc(C(N)=O)cc1 (stereo not given)	nt	nt	nt	nt	57.4*
CCC(C(=O)NC(C)(C)C)N(Cc1ccc(OC)cc1)C(=O)c1snc(C(N)=O)c1N (stereo not given)	nt	nt	nt	nt	-11.0
N#Cc1ccccc1OCC(=O)OCC(=O)NC1CC1	nt	nt	nt	nt	3.4
Cc1ccccc1S(=O)(=O)Nc1nc2ccccc2nc1Cl	108.4	1.3	-6.9	-8.7	-2.4
O=C(N/N=C\c1ccc(-c2ccccc2[N+](=O)[O-])o1)C1COc2ccccc2O1 (stereo not given)	133.3*	14.9	5.0	-46.2	-11.4
CCOc1ccccc1NC(=O)c1nc(S(=O)(=O)Cc2ccccc2)ncc1Cl	nt	nt	nt	nt	96.3*
CCOC(=O)c1c(C)[nH]c(C)c1S(=O)(=O)N1CCN(c2ccc([N+](=O)[O-])cc2)CC1	nt	nt	nt	nt	-7.3
S=C1NCC(c2ccccc2)S1 (stereo not given)	nt	nt	nt	nt	-5.4
COc1ccccc1C#CC1=CC(=O)CC(C)(C)C1	nt	nt	nt	nt	19.3
SMILES	STAT3 act	PPC-1+TRAIL kill	STAT1 blocker	STAT3 blocker	TRAIL sens C8
CCN(CC)c1ccc(N=Cc2ccc([N+](=O)[O-])o2)cc1	95.5	53.0*	3.4	6.2	2.6
CCOc1ccc(C2=Nn3c(nnc3-c3ccccc3OC)SC2)cc1	145.5*	-12.5	-15.6	-48.7	-7.7
COc1ccc2c(c1)sc(=NC(=O)CS(=O)(=O)c1ccc(F)cc1)n2C	nt	nt	nt	nt	7.4
CCOC(=O)c1sc(NC(=O)Nc2ccccc2)cc1C	94.7	60.2*	-100.3	6.2	73.2*
O=C(CCl)Nc1ccc(-c2ccccc2)cc1	78.5	25.6	32.9	31.2	57.1*
COc1ccc(-c2cc(-c3ccccc3)c(C#N)c(S(C)(=O)=O)n2)cc1	100.0	46.9	-7.4	1.5	78.2*
CCc1nnc(NC(=O)CSc2nc(C)c3c(c2C#N)CCCC3)s1	81.0	57.3*	0.5	29.5	66.2*
Nc1sccc1C(=O)NCc1ccccc1	nt	nt	nt	nt	11.3
